The results in this text go back to ChEMBL document CHEMBL1157681 (Bioorg Med Chem, 2010).

SMILES strings stand for the structures. The source made the active and inactive calls. The calls are words filed in the database; no cut-off is given here.

The subject of assay [1] is MCF7. Kind of assay: Antiproliferative activity against human MCF7 cells after 72 hrs by MTS/PMS assay. Particulars: MCF7, 72 h. The class given is functional, cell-based. In a few lines: (§1)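 Cells grown at 37 °C in humidified 5% CO2, seeded at 2000/well and left to attach overnight. Compound added at varying concentrations in DMSO (1% final) for 72 h. Viable cells read by MTS/PMS, normalized to 1% DMSO wells as 100% proliferation. IC50 taken from separate experiments run in triplicate.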

The subject of assay [2] is SK-BR-3. In words: Antiproliferative activity against human SKBR3 cells after 72 hrs by MTS/PMS assay. Format: functional, cell-based. Particulars: SK-BR-3, 72 h. In a few lines: as §1
Assay [3] relates to SK-BR-3. In words: Ratio of IC50 for human SK-BR-3 cells to IC50 for human MCF7 cells. Format: functional.
Assay [4] has as its target Heat shock protein HSP 90-beta (Homo sapiens) (UniProt P08238). In words: Inhibition of HSP90 in human MCF7 cells assessed as induction of HSP90 client protein Her2 degradation after 24 hrs by Western blot analysis. Format: cell-based. In a few lines:
(§2)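 MCF-7 cells exposed 24 h to various concentrations in DMSO (1% final) or vehicle. Cells lysed in RIPA with 1 mM PMSF, 2 mM orthovanadate and protease inhibitors, 1 h on ice, then clarified at 14000g for 10 min at 4 °C; protein by BCA. 20 μg protein run under reducing conditions, blotted to nitrocellulose, probed with specific antibodies plus HRP secondary, read by chemiluminescence; β-actin also probed.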
(In general: In western blotting, separated proteins are transferred to a membrane and probed.)

The target is the same in assay [5]. In words: Inhibition of HSP90 in human MCF7 cells assessed as induction of HSP90 client protein cRaf degradation after 24 hrs by Western blot analysis. Format: cell-based. In a few lines: as §2
The subject of assay [6] is MCF7. Kind of assay: Inhibition of heat shock response-induced increase in HSP90 protein level in human MCF7 cells at 1 to 100 uM after 24 hrs by Western blot analysis. Format: functional, cell-based.

Heat shock protein HSP 90-beta (Homo sapiens), sequence (P08238 whole entry): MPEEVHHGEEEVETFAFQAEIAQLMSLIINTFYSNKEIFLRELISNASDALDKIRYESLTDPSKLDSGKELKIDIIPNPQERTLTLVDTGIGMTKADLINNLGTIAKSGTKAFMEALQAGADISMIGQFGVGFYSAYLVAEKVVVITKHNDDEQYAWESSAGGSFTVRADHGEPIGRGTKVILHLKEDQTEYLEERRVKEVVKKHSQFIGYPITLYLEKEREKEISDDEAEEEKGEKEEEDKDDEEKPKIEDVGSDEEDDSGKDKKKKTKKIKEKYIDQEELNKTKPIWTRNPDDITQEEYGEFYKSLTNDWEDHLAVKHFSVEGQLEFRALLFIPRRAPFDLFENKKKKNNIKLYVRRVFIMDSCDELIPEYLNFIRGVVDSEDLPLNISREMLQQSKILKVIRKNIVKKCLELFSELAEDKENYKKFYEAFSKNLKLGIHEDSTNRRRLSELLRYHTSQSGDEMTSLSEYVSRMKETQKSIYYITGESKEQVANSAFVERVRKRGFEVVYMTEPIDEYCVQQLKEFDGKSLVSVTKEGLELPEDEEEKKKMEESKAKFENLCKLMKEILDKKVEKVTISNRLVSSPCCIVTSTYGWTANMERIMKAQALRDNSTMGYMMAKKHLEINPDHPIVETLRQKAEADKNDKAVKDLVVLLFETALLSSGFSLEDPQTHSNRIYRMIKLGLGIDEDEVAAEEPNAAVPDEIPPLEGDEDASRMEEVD

The IC50 is the concentration that inhibits the measured activity by half. Lower therefore signals greater potency. In the case of `COc1cccc(-c2cc(C(=O)Nc3coc4cc(OC(C)=O)cc(O)c4c3=O)ccc2OC)c1`, the IC50 with MCF7 [1] was found to be 5.1 µM; with SK-BR-3 [2], 3.3 µM.
On to `COc1cccc(-c2cc(C(=O)Nc3cc(=O)c4cc(OC(C)=O)ccc4o3)ccc2OC)c1`, for which the IC50 with MCF7 [1] and with SK-BR-3 [2] was over 100 µM throughout.
Regarding `COc1cccc(-c2cc(C(=O)Nc3coc4cc(O)ccc4c3=O)ccc2OC)c1`, the results for the IC50 with MCF7 [1] and with SK-BR-3 [2] were 8.6 µM and 37.1 µM, respectively. Moreover, the “Ratio IC50” value with SK-BR-3 [3] came to 1.9.
Regarding `CO[C@@H]1[C@@H](O)[C@@H](O)[C@H](Oc2cc(O)c3c(=O)c(NC(C)=O)coc3c2)OC1(C)C`, the IC50 with MCF7 [1] and in the assay with SK-BR-3 [2] was over 100 µM each time.
In the case of `CC(=O)Nc1coc2cc(OC(C)=O)ccc2c1=O`, the IC50 in the assay on MCF7 [1] and in the assay on SK-BR-3 [2] was over 100 µM throughout.
Turning to `CC(=O)Nc1cc(=O)c2cc(OC(C)=O)ccc2o1`, the half-inhibitory concentration (IC50) with MCF7 [1] and with SK-BR-3 [2] was over 100 µM throughout.
In the case of `CC(=O)Nc1coc2cc(OC(C)=O)cc(O)c2c1=O`, the IC50 in the assay on MCF7 [1] is 93.7 µM; in the assay with SK-BR-3 [2], over 100 µM.
With `COc1cccc(-c2cc(C(=O)Nc3coc4cc(O)cc(O)c4c3=O)ccc2OC)c1`, the IC50 stood at 9.7 µM in the assay with MCF7 [1] and 21.3 µM with SK-BR-3 [2]. Moreover, the “Ratio IC50” value in the assay with SK-BR-3 [3] is given as 1.9.
In the case of `CO[C@@H]1[C@@H](O)[C@@H](O)[C@H](Oc2ccc3c(=O)c(NC(C)=O)coc3c2C)OC1(C)C`, the 50% inhibitory concentration (IC50) with MCF7 [1] and in the assay with SK-BR-3 [2] was over 100 µM in each case.
In the case of `CC(C)=CCc1cc2c(=O)c(-c3ccc4c(c3)OCO4)coc2cc1O`, the IC50 in the assay with MCF7 [1] worked out at 13.1 µM; with SK-BR-3 [2], 36.5 µM.
`CC(C)=CCc1c(O)cc2occ(-c3ccc4c(c3)OCO4)c(=O)c2c1O` [DERRUBONE] showed an IC50 in the assay with MCF7 [1] of 11.9 µM.
For the compound `Cc1c(O)ccc2c(=O)c(-c3ccc4c(c3)OCO4)coc12`, the IC50 with MCF7 [1] and in the assay on SK-BR-3 [2] was over 100 µM throughout.
Regarding `CC(=O)Oc1cc(O)c2c(=O)c(-c3ccc4c(c3)OCO4)coc2c1`, the IC50 in the assay on MCF7 [1] and with SK-BR-3 [2] was over 100 µM throughout.
As to `O=c1c(-c2ccc3c(c2)OCO3)coc2cc(O)ccc12` [PSEUDOBAPTOGENIN], the IC50 in the assay on MCF7 [1] and with SK-BR-3 [2] was over 100 µM in each case.
As for `O=c1c(-c2ccc3c(c2)OCO3)coc2cc(O)cc(O)c12`, the IC50 is 70 µM in the assay with MCF7 [1] and over 100 µM in the assay with SK-BR-3 [2].
As for `CO[C@@H]1[C@@H](O)[C@@H](O)[C@H](Oc2ccc3cc(NC(=O)CCCCC(=O)Nc4cc5ccc(O[C@@H]6OC(C)(C)[C@H](OC)[C@@H](O)[C@H]6O)cc5oc4=O)c(=O)oc3c2)OC1(C)C`, in the assay on SK-BR-3 [2], the IC50 is 2 µM.
Turning to `COc1cccc(-c2cc(C(=O)Nc3coc4c(C)c(OC(C)=O)ccc4c3=O)ccc2OC)c1`, the IC50 in the assay on MCF7 [1] amounted to 4.8 µM; with SK-BR-3 [2], 17 µM.
On to `CC(=O)Oc1ccc2c(=O)c(-c3ccc4c(c3)OCO4)coc2c1C`, for which the IC50 with MCF7 [1] and in the assay with SK-BR-3 [2] was over 100 µM each time.
In the case of `CC(=O)Nc1coc2c(C)c(O)ccc2c1=O`, the concentration for half-maximal inhibition (IC50) in the assay with MCF7 [1] and with SK-BR-3 [2] was over 100 µM in each case.
In the case of `CO[C@@H]1[C@@H](O)[C@@H](O)[C@H](Oc2ccc3oc(NC(C)=O)cc(=O)c3c2)OC1(C)C`, the IC50 in the assay on MCF7 [1] and in the assay with SK-BR-3 [2] was over 100 µM throughout.
As for `COc1cccc(-c2cc(C(=O)Nc3coc4c(C)c(O)ccc4c3=O)ccc2OC)c1`, the IC50 turned out to be 4.9 µM in the assay on MCF7 [1] and 44.1 µM with SK-BR-3 [2]. In addition, the “Ratio IC50” value with SK-BR-3 [3] was found to be 1.9.
For `CC(=O)Nc1coc2cc(O)cc(O)c2c1=O`, the IC50 with MCF7 [1] and in the assay on SK-BR-3 [2] was over 100 µM throughout.
Turning to `CC(=O)Oc1ccc2c(=O)c(-c3ccc4c(c3)OCO4)coc2c1`, the IC50 in the assay on MCF7 [1] and in the assay with SK-BR-3 [2] was over 100 µM in each case.
As for `CO[C@@H]1[C@@H](O)[C@@H](O)[C@H](Oc2ccc3c(=O)c(-c4ccc5c(c4)OCO5)coc3c2C)OC1(C)C`, the IC50 was 18.4 µM in the assay with MCF7 [1] and 21.4 µM in the assay with SK-BR-3 [2].
In the case of `COc1cccc(-c2cc(C(=O)Nc3cc(=O)c4cc(O[C@@H]5OC(C)(C)[C@H](OC)[C@@H](O)[C@H]5O)ccc4o3)ccc2OC)c1`, the concentration for half-maximal inhibition (IC50) amounted to 14.7 µM in the assay on MCF7 [1] and 33.8 µM in the assay with SK-BR-3 [2].
In the case of `COc1cccc(-c2cc(C(=O)Nc3coc4cc(OC(C)=O)ccc4c3=O)ccc2OC)c1`, the values for the IC50 in the assay on MCF7 [1] and in the assay on SK-BR-3 [2] were 9.5 µM and 18.4 µM, respectively.
In the case of `COc1cccc(-c2cc(C(=O)Nc3coc4cc(O[C@@H]5OC(C)(C)[C@H](OC)[C@@H](O)[C@H]5O)cc(O)c4c3=O)ccc2OC)c1`, the IC50 in the assay on MCF7 [1] came to 23.6 µM; with SK-BR-3 [2], 19.4 µM.
Turning to `COc1cccc(-c2cc(C(=O)Nc3coc4c(C)c(O[C@@H]5OC(C)(C)[C@H](OC)[C@@H](O)[C@H]5O)ccc4c3=O)ccc2OC)c1`, the IC50 with MCF7 [1] was 51.6 µM; with SK-BR-3 [2] it was 46 µM.
In the case of `COc1cccc(-c2cc(C(=O)Nc3cc(=O)c4cc(O)ccc4o3)ccc2OC)c1`, the figures for the IC50 in the assay on MCF7 [1] and with SK-BR-3 [2] were 10.5 µM and 19.6 µM, respectively.
For `CC(=O)Nc1cc(=O)c2cc(O)ccc2o1`, in that order: over 100 µM and over 100 µM.
For `CO[C@@H]1[C@@H](O)[C@@H](O)[C@H](Oc2ccc3c(=O)c(-c4ccc5c(c4)OCO5)coc3c2)OC1(C)C`, in that order: 9.2 µM and 18 µM.
For `CC(=O)Nc1coc2cc(O)ccc2c1=O`, in that order: over 100 µM and over 100 µM.
On to `COc1cccc(-c2cc(C(=O)Nc3coc4cc(O[C@@H]5OC(C)(C)[C@H](OC)[C@@H](O)[C@H]5O)ccc4c3=O)ccc2OC)c1`, for which the IC50 in the assay with MCF7 [1] was found to be 25.2 µM; with SK-BR-3 [2], 29 µM. Moreover, the Activity entry in assay [4] and in assay [5] was “Dose-dependent effect” throughout. Besides, the inhibition entry in the assay with MCF7 [6] is “Active”.
`CC(C)=CCc1cc2c(=O)c(-c3ccc4c(c3)OCO4)coc2c(C)c1O`: the values for the IC50 with MCF7 [1] and in the assay with SK-BR-3 [2] were 49.2 µM and over 100 µM, respectively.
With `CC(=O)Nc1coc2c(C)c(OC(C)=O)ccc2c1=O`, the IC50 in the assay on MCF7 [1] and in the assay on SK-BR-3 [2] was over 100 µM each time.
On to `CO[C@@H]1[C@@H](O)[C@@H](O)[C@H](Oc2cc(O)c3c(=O)c(-c4ccc5c(c4)OCO5)coc3c2)OC1(C)C`, for which the IC50 in the assay on MCF7 [1] and in the assay on SK-BR-3 [2] was over 100 µM in each case.
As to `CO[C@@H]1[C@@H](O)[C@@H](O)[C@H](Oc2ccc3c(=O)c(NC(C)=O)coc3c2)OC1(C)C`, the IC50 in the assay with MCF7 [1] and in the assay on SK-BR-3 [2] was over 100 µM in each case.
